Results taken from article PMC12462367 (RSC Advances, 2025).
Converted amounts (≈) assume the structure as drawn.

Experiments:
S. aureus ATCC 29213 [1] = assay: MIC, broth microdilution; assay type: cell-based; conditions: Staphylococcus aureus, ATCC29213, read-out: Minimum inhibitory concentration (MIC), S. aureus ATCC 29213
Summary of the method: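 Broth microdilution following CLSI guidelines. Strain grown in Mueller–Hinton broth with shaking at 37 °C for about 5 h, then diluted to ~10^5 CFU mL−1 in wells. Test compound serially diluted over 0.05–256 μg mL−1, and plates incubated 37 °C for 18 h. MIC taken as the lowest concentration with no visible growth. Run in triplicate.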

S. aureus MRSA2 = assay: MIC, broth microdilution; assay type: cell-based, Staphylococcus aureus; conditions: for MIC: Staphylococcus aureus, MRSA2, read-out: Minimum inhibitory concentration (MIC), S. aureus MRSA2
Summary of the method: (§1)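 Broth microdilution per CLSI. Strains were grown in Mueller–Hinton broth on a shaker at 37 °C for about 5 h, then diluted to ~10^5 CFU mL−1. Test compound was serially diluted (0.05–256 μg mL−1), and plates were incubated at 37 °C for 18 h. MIC is the lowest concentration with no visible growth. Run in triplicate.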

B. subtilis ATCC6633 = assay: MIC, broth microdilution; assay type: cell-based
Summary of the method: as §1

B. cereus CMCC63303 = assay: MIC, broth microdilution; assay type: cell-based
Summary of the method: as §1

[2] = system: L. monocytogenes CICC21662; assay: MIC, broth microdilution; assay type: cell-based
Summary of the method: as §1

E. faecalis ATCC29212 = assay: MIC, broth microdilution; assay type: cell-based
Summary of the method: as §1

S. aureus LN38 = assay: MIC, broth microdilution; assay type: cell-based, Staphylococcus aureus
Summary of the method: as §1

E. coli ATCC 25922 = assay: MIC, broth microdilution; assay type: cell-based, Escherichia coli; conditions: 16–24 h
Summary of the method: as §1

Cytotoxicity assay [3] = assay type: cell-based; conditions: human, HK-2 cells
Cytotoxicity assay [4] = assay type: cell-based; conditions: human, LO2 cells
rabbit red blood cells = assay: Hemolysis assay; assay type: cell-based
Summary of the method: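 Test compound in PBS was mixed 1:1 with 4% defibrinated rabbit erythrocytes in PBS (final 2–256 μg mL−1) at 37 °C. Cells were pelleted (1000×g, 5 min) and supernatant absorbance read at 490 nm. Hemolysis % = (sample − PBS)/(Triton − PBS), with 1% Triton X-100 as positive and sterile PBS as negative reference. Triplicate.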

S. aureus ATCC 29213 [5] = assay: Time-killing kinetics; assay type: cell-based, Staphylococcus aureus
S. aureus ATCC 29213 [6] = assay: Drug resistance study; assay type: cell-based, Staphylococcus aureus; conditions: sub-MIC passage 28 days
S. aureus MRSA2 biofilm = assay: Biofilm formation inhibition; assay type: cell-based, Staphylococcus aureus; conditions: 64 μg mL^−1 (8 × MIC)
Summary of the method: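 S. aureus MRSA2 was diluted 1:100 in TSB with 1% (w/v) glucose and incubated with test compound (256–2 μg mL−1) for 24 h at 37 °C; DMSO-matched controls. Wells were rinsed with PBS three times, air-dried, stained with 0.1% crystal violet for 15 min, destained with 95% ethanol and read at 595 nm. Inhibition % = (ODcontrol − ODsample)/ODcontrol × 100. Triplicate.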

[7] = system: S. aureus MRSA2 mature biofilm; assay: Mature biofilm eradication; assay type: cell-based, Staphylococcus aureus; conditions: 128 μg mL^−1 (16 × MIC), 24 hours treatment
[8] = system: TNF-α in LPS-stimulated RAW 264.7 macrophages; assay: TNF-α release, LPS-stimulated macrophages; assay type: cell-based
[9] = system: IL-6 in LPS-stimulated RAW 264.7 macrophages; assay: IL-6 secretion, LPS-stimulated macrophages; assay type: cell-based; conditions: Mus musculus, RAW264.7, read-out: inhibition of IL-6 secretion
Summary of the method: (§2)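 RAW 264.7 cells (5 × 10^4 per well) were allowed to adhere overnight in DMEM with 10% FBS. Cells were pretreated with test compound for 2 h, then stimulated with LPS (e.g., 100 ng mL−1) for 24 h at 37 °C, 5% CO2. IL-6 and IL-1β in culture supernatants were measured by ELISA. Vehicle controls (e.g., 0.1% DMSO); ≥3 biological replicates.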

[10] = system: IL-1β in LPS-stimulated RAW 264.7 macrophages; assay: IL-1β production, LPS-stimulated macrophages; assay type: cell-based; conditions: Mus musculus, RAW264.7, read-out: inhibition of IL-1β production
Summary of the method: as §2

[11] = system: NO in LPS-stimulated RAW 264.7 macrophages; assay: Nitric oxide production, LPS-stimulated macrophages; assay type: cell-based; conditions: 128 μg mL^−1
Summary of the method: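 Murine RAW 264.7 macrophages (5 × 10^4 per well, DMEM with 10% FBS) were allowed to adhere overnight. Cells were pretreated with test compound for 2 h, then exposed to LPS (e.g., 100 ng mL−1) for 24 h at 37 °C under 5% CO2. Nitric oxide in culture supernatants was measured with a commercial detection kit. Vehicle controls (e.g., 0.1% DMSO); ≥3 biological replicates.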

S. aureus ATCC 29213 [12] = assay: Membrane permeability assay; assay type: cell-based, Staphylococcus aureus; conditions: 4 × MIC (32 μg mL^−1); 2 hours
S. aureus ATCC 29213 [13] = assay: Membrane potential assay; assay type: cell-based, Staphylococcus aureus
Summary of the method: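 S. aureus ATCC 29213 was grown overnight, brought to log phase (OD600 = 0.4), pelleted and resuspended in PBS at 10^6–10^7 CFU mL−1. Cells were exposed to test compound or 10 μM CCCP (depolarization control) for 15 min at room temperature in the dark. DiOC2(3) (BacLight kit) was then added for 30 min under the same conditions; red/green fluorescence ratio recorded. Triplicate.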

S. aureus ATCC 29213 [14] = assay: Protein leakage; assay type: cell-based, Staphylococcus aureus; conditions: increasing concentrations (1 ×, 4 ×, 16 × MIC); 4 h
Summary of the method: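 After centrifugation (12 000×g, 10 min, 4 °C) and 0.22 μm filtration, supernatant protein was determined by BCA assay at 562 nm. Vehicle controls; technical triplicates.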

S. aureus ATCC 29213 [15] = assay: DNA leakage; assay type: cell-based, Staphylococcus aureus; conditions: increasing concentrations (1 ×, 4 ×, 16 × MIC); 4 h
Summary of the method: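 Cells were pelleted (12 000×g, 10 min, 4 °C) and the supernatant passed through a 0.22 μm filter. Extracellular DNA was measured as A260 by microvolume spectrophotometry. Vehicle controls; technical triplicates.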

[16] = Plasma protein binding, equilibrium dialysis; assay type: in vitro ADME; conditions: Sprague-Dawley, rat
Summary of the method: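 Equilibrium dialysis: bags holding 0.5 mL of blank Sprague–Dawley rat plasma were placed in 40 mL of PBS containing test compound at 30 μM. Incubation was 24 h at 37 °C with shaking at 100 rpm. Both compartments were assayed by HPLC. Binding % = (A − B)/A, where A is the total concentration inside the bag and B the free concentration in the dialysate. Nonspecific binding controls; triplicate.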

Row | Compound | MIC (S. aureus ATCC 29213 [1]) | MIC (S. aureus MRSA2) | activity against B. subtilis ATCC6633 (B. subtilis ATCC6633) | activity against B. cereus CMCC63303 (B. cereus CMCC63303) | activity against L. monocytogenes CICC21662 [2] | activity against E. faecalis ATCC29212 (E. faecalis ATCC29212) | activity against S. aureus LN38 (S. aureus LN38) | also measured
1 | CCN(CC)c1ccc(C=NNC(=O)c2ccccc2)c(O)c1 [D1, N′-(4-(diethylamino)-2-hydroxybenzylidene)benzohydrazide] | > 256 µg/mL | > 256 µg/mL |  |  |  |  |  | 
2 | CCN(CC)c1ccc(C=NNC(=O)c2ccncc2)c(O)c1 [D2, N′-(4-(diethylamino)-2-hydroxybenzylidene)isonicotinohydrazide] | > 256 µg/mL | > 256 µg/mL |  |  |  |  |  | 
3 | CCN(CC)c1ccc(C=Nc2cc(C)c(Br)cn2)c(O)c1 [D10, 2-(((5-bromo-4-methylpyridin-2-yl)imino)methyl)-5-(diethylamino)phenol] | > 256 µg/mL | > 256 µg/mL |  |  |  |  |  | 
4 | CN[C@H](CC(C)C)C(=O)N[C@H]1C(=O)N[C@@H](CC(N)=O)C(=O)N[C@H]2C(=O)N[C@H]3C(=O)N[C@H](C(=O)N[C@H](C(=O)O)c4cc(O)cc(O)c4-c4cc3ccc4O)[C@H](O)c3ccc(c(Cl)c3)Oc3cc2cc(c3O[C@@H]2O[C@H](CO)[C@@H](O)[C@H](O)[C@H]2O[C@H]2C[C@](C)(N)[C@H](O)[C@H](C)O2)Oc2ccc(cc2Cl)[C@H]1O [Vancomycin] | 1 µg/mL (≈ 0.69 µM) | 2 µg/mL (≈ 1.38 µM) | 1 | 1 | 1 | 2 | 1 | 
5 | CCN(CC)c1ccc(C=O)c(O)c1 [C, 4-(diethylamino)-2-hydroxybenzaldehyde] | > 256 µg/mL | > 256 µg/mL | >256 | >256 | >256 | >256 | >256 | Minimum inhibitory concentration (MIC), S. aureus MRSA2 (S. aureus MRSA2; clinically isolated methicillin-resistant S. aureus MRSA2, 16–24 h): >256 µg/mL
6 | CCN(CC)c1ccc(C=Nc2cc(C)ccc2O)c(O)c1 [D9, 2-((4-(diethylamino)-2-hydroxybenzylidene)amino)-4-methylphenol] | > 256 µg/mL | > 256 µg/mL |  |  |  |  |  | 
7 | CCN(CC)c1ccc(C=NNC(=O)c2ccc(C)cc2)c(O)c1 [D3, N′-(4-(diethylamino)-2-hydroxybenzylidene)-4-methylbenzohydrazide] | > 256 µg/mL | > 256 µg/mL |  |  |  |  |  | 
8 | CCN(CC)c1ccc(C=NNC(=O)c2ccccn2)c(O)c1 [D5, N′-(4-(diethylamino)-2-hydroxybenzylidene)picolinohydrazide] |  | 8 µg/mL (≈ 25.6 µM) | 16 | 8 | 8 | 8 | 16 | Minimum inhibitory concentration (MIC), E. coli ATCC 25922 (E. coli ATCC 25922): >256 µg/mL; viability at 24 h, 256 μg mL^−1 (Cytotoxicity assay [3]): > 85%; viability at 24 h, 256 μg mL^−1 (Cytotoxicity assay [4]): > 85%; hemolysis at 256 μg mL^−1 (rabbit red blood cells; 256 μg mL^−1): no significant hemolysis; hemolytic activity against rabbit RBCs (rabbit red blood cells; 2 to 256 μg mL^−1, 4% rabbit RBCs, 37 °C): no hemolytic activity; time to complete eradication of bacteria (S. aureus ATCC 29213 [5]; 8 × MIC): ≤ 10 h; eradication of bacterial colonies (S. aureus ATCC 29213 [5]; S. aureus ATCC 29213, 8 × MIC (64 μg mL^−1), within 10 hours): > 99.9%; increase of MIC after serial passage (S. aureus ATCC 29213 [6]): 16 fold; suppression of biofilm formation (S. aureus MRSA2 biofilm): > 95%; clearance of mature biofilms [7]: > 95%; lowest concentration at which TNF-α suppression emerges ([8]; LPS-stimulated RAW 264.7): 8 µg/mL; inhibition at 128 µg/mL ([8]; Mus musculus, RAW264.7, read-out: inhibition of TNF-α release): 40%; inhibition at 128 µg/mL [9]: 46%; inhibition at 128 µg/mL [10]: 39%; reduction of nitric oxide (NO) synthesis [11]: 53%; membrane permeabilization (PI uptake) (S. aureus ATCC 29213 [12]): near-complete PI uptake; membrane depolarization (DiOC2(3) red/green fluorescence ratio) (S. aureus ATCC 29213 [13]): significant decrease; leakage of proteins into culture medium (S. aureus ATCC 29213 [14]): dose-dependent efflux; leakage of DNA into culture medium (S. aureus ATCC 29213 [15]): dose-dependent efflux; fraction unbound at 24 h, 30 μM [16]: 0.134
